According to paper PMC5108244 (ACS Infectious Diseases, 2016):

How the values were obtained:
[1] = test system: T. brucei rhodesiense STIB900 strain; assay: Early-stage T. brucei infection model in mice; assay type: in vivo
How it was run: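 Female Swiss Webster mice (6–8 weeks, n = 4/group) infected ip on day 0 with 1 × 10^4 fresh-culture bloodstream-form parasites diluted in IMDM. Oral dosing twice daily, days 2–5 (eight doses), in 5% DMSO, 7% EtOH, 3% Tween-80 in saline; vehicle group in parallel; benzoxaborole reference as positive control. Parasitemia checked microscopically in tail blood through day 60.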

[2] = test system: T. brucei brucei TREU667 strain; assay: Late-stage T. brucei infection model in mice; assay type: in vivo; settings: mice n = 5, orally 25 mg/kg qd for 10 days, monitored 90 days
How it was run: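 Female Swiss Webster mice (6–8 weeks, n = 5/group) infected ip on day 0 with 1 × 10^4 donor-mouse parasites in IMDM. From day 7, oral dosing for 10 days in DMSO/EtOH/Tween-80/saline: test compound 50 mg/kg bid, benzoxaborole control 25 mg/kg qd, vehicle bid. Diminazene control: single ip dose of 10 mg/kg on day 7. Tail blood checked microscopically at least twice weekly to day 30, then weekly to day 90. Parasitemic mice euthanized.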

CC1(C)OB(O)c2cc(NC(=O)c3ccc(F)cc3C(F)(F)F)ccc21 [compound 14, 4-fluoro-N-(1-hydroxy-3,3-dimethyl-2,1-benzoxaborol-6-yl)-2-(trifluoromethyl)benzamide]
cures as of day 60 ([1]; mice n = 4, 1 mg/kg po bid for 4 days): 0/4
cures as of day 60 ([1]; mice n = 4, 5 mg/kg po bid for 4 days): 1/4
cures as of day 60 ([1]; mice n = 4, 10 mg/kg po bid for 4 days): 4/4
mice free of infection at the end of the experiment [2]: all survived and were free of infection
